Test results as given in ChEMBL document CHEMBL1255444, “In vitro antibacterial activities of JNJ-Q2, a new broad-spectrum fluoroquinolone” (Antimicrob Agents Chemother, 2010).
≈ marks a conversion by molar mass, not a printed value. Calls of active or inactive are those of the source. The calls are words filed in the database; no cut-off is given here.

Assays:
Streptococcus pyogenes = assay: Antibacterial activity against Streptococcus pyogenes by broth microdilution method; type: functional
Outline: (§1)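 MICs by CLSI M07-A7 broth microdilution in cation-adjusted Mueller-Hinton medium. For S. pneumoniae the medium was supplemented with 5% lysed horse blood. CLSI quality control strains were run alongside as appropriate.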

Staphylococcus aureus [1] = assay: Antibacterial activity against methicillin-resistant Staphylococcus aureus isolate OC8525 harboring wild type quinolone resistance-determining region by broth microdilution method; type: functional
Streptococcus pneumoniae [2] = assay: Antibacterial activity against Streptococcus pneumoniae isolate OC7348 assessed as log reduction in bacterial growth at 4 times MIC measured at 6 hrs by time-kill assay; type: functional
Outline: (§2)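 Drug was diluted from 50× stocks made in water or acidified water. Samples were taken at 6 and 24 h and serially diluted onto TSA-5% sheep blood plates. Plates were incubated 20–24 h at 37°C in 5% CO2 before counting CFU. Log10 titer change is given relative to the starting inoculum.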

Staphylococcus aureus [3] = assay: Antibacterial activity against methicillin-resistant Staphylococcus aureus isolate OC12501 by broth microdilution method; type: functional
Outline: (§3)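 CLSI M07-A7 broth microdilution MIC. Medium was cation-adjusted Mueller-Hinton broth. For S. pneumoniae it was Mueller-Hinton supplemented with 5% lysed horse blood. CLSI quality-control strains were included as appropriate.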

Klebsiella aerogenes = assay: Antibacterial activity against Enterobacter aerogenes by broth microdilution method; type: functional; outline: as §1
Streptococcus pneumoniae [4] = assay: Antibacterial activity against Streptococcus pneumoniae isolate OC6608 assessed as log reduction in bacterial growth at 2 times MIC measured at 6 hrs by time-kill assay; type: functional; outline: as §2
Staphylococcus aureus [5] = assay: Antibacterial activity against methicillin-resistant Staphylococcus aureus isolate OC11223 assessed as log reduction in bacterial growth at 2 times MIC measured at 24 hrs by time-kill assay; type: functional
Outline: (§4)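 Overnight MRSA cultures were diluted into fresh cation-adjusted Mueller-Hinton broth to about 5 × 10^6 CFU/ml. […] Samples were plated serially diluted on trypticase soy agar, and CFU were counted after 20-24 h at 37°C. Value is the log10 decrease at 24 h from the starting inoculum; detection limit 100 CFU.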

Citrobacter freundii = assay: Antibacterial activity against Citrobacter freundii by broth microdilution method; type: functional; outline: as §1
Streptococcus pneumoniae [6] = assay: Antibacterial activity against Streptococcus pneumoniae isolate OC6790 assessed as log reduction in bacterial growth at 4 times MIC measured at 24 hrs by time-kill assay; type: functional; outline: as §2
Escherichia coli = assay: Antibacterial activity against ciprofloxacin-resistant Escherichia coli by broth microdilution method; type: functional; outline: as §3
Streptococcus pneumoniae [7] = assay: Antibacterial activity against Streptococcus pneumoniae isolate OC6790 by broth microdilution method; type: functional; outline: as §3
Streptococcus pneumoniae [8] = assay: Antibacterial activity against Streptococcus pneumoniae isolate OC6608 assessed as log reduction in bacterial growth at 4 times MIC measured at 6 hrs by time-kill assay; type: functional; outline: as §2
Streptococcus pneumoniae [9] = assay: Antibacterial activity against Streptococcus pneumoniae isolate OC7348 by broth microdilution method; type: functional; outline: as §3
Streptococcus pneumoniae [10] = assay: Antibacterial activity against Streptococcus pneumoniae isolate OC7348 assessed as log reduction in bacterial growth at 2 times MIC measured at 6 hrs by time-kill assay; type: functional; outline: as §2
Staphylococcus aureus [11] = assay: Antibacterial activity against Staphylococcus aureus […] by broth microdilution method; type: functional; outline: as §3
Staphylococcus aureus [12] = assay: Antibacterial activity against methicillin-resistant Staphylococcus aureus isolate OC8532 harboring wild type quinolone resistance-determining region by agar dilution method; type: functional
Outline: (§5)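 CLSI agar dilution MIC on cation-adjusted Mueller-Hinton medium. These were the MIC values used for the resistance studies, and CLSI quality-control strains were included as appropriate.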

Serratia marcescens = assay: Antibacterial activity against Serratia marcescens by broth microdilution method; type: functional; outline: as §1
Streptococcus pneumoniae [13] = assay: Antibacterial activity against penicillin-resistant Streptococcus pneumoniae by broth microdilution method; type: functional, organism-based
Outline: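 CLSI M07-A7 broth microdilution MIC in cation-adjusted Mueller-Hinton medium. For S. pneumoniae the medium was supplemented with 5% lysed horse blood. CLSI quality-control strains were included as appropriate.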

Streptococcus pneumoniae [14] = assay: Antibacterial activity against Streptococcus pneumoniae isolate OC6610 assessed as log reduction in bacterial growth at 4 times MIC measured at 6 hrs by time-kill assay; type: functional; outline: as §2
Streptococcus pneumoniae [15] = assay: Ratio of Ciprofloxacin MIC90 to compound MIC90 for ciprofloxacin-resistant Streptococcus pneumoniae; type: functional
Streptococcus pneumoniae [16] = assay: Antibacterial activity against ciprofloxacin-resistant Streptococcus pneumoniae by broth microdilution method; type: functional; outline: as §3
Staphylococcus aureus [17] = assay: Antibacterial activity against methicillin-resistant Staphylococcus aureus by broth microdilution method; type: functional; outline: as §3
Streptococcus pneumoniae [18] = assay: Antibacterial activity against Streptococcus pneumoniae isolate OC6608 assessed as log reduction in bacterial growth at 2 times MIC measured at 24 hrs by time-kill assay; type: functional; outline: as §2
[19] = Dissociation constant, pKa of the compound; type: physicochemical
Streptococcus pneumoniae [20] = assay: Antibacterial activity against Streptococcus pneumoniae isolate OC6610 assessed as log reduction in bacterial growth at 2 times MIC measured at 24 hrs by time-kill assay; type: functional; outline: as §2
Klebsiella pneumoniae = assay: Antibacterial activity against Klebsiella pneumoniae by broth microdilution method; type: functional; outline: as §1
Staphylococcus aureus [21] = assay: Antibacterial activity against methicillin-resistant Staphylococcus aureus isolate OC8525 harboring wild type quinolone resistance-determining region by agar dilution method; type: functional; outline: as §5
Streptococcus pneumoniae [22] = assay: Ratio of Moxifloxacin MIC90 to compound MIC90 for ciprofloxacin-resistant Streptococcus pneumoniae; type: functional
Providencia stuartii [23] = assay: Ratio of Moxifloxacin MIC90 to compound MIC90 for Providencia stuartii; type: functional
[24] = test system: Staphylococcus epidermidis; assay: Antibacterial activity against methicillin-resistant Staphylococcus epidermidis by broth microdilution method; type: functional
Providencia stuartii [25] = assay: Antibacterial activity against Providencia stuartii by broth microdilution method; type: functional; outline: as §1
Staphylococcus aureus [26] = assay: Antibacterial activity against methicillin-resistant Staphylococcus aureus isolate OC4222 harboring gyrA S84L and parC S80F mutant gene assessed as log reduction in bacterial growth at 2 times MIC measured at 24 hrs by time-kill assay; type: functional; outline: as §4
Staphylococcus aureus [27] = assay: Antibacterial activity against methicillin-resistant Staphylococcus aureus isolate OC17042 harboring gyrA S84L/G106D, parC S80F and parE D732N mutant gene by broth microdilution method; type: functional; outline: as §3
Providencia stuartii [28] = assay: Ratio of Levofloxacin MIC90 to compound MIC90 for Providencia stuartii; type: functional
Streptococcus pneumoniae [29] = assay: Antibacterial activity against Streptococcus pneumoniae isolate OC7189 by broth microdilution method; type: functional; outline: as §3
Streptococcus pneumoniae [30] = assay: Antibacterial activity against Streptococcus pneumoniae isolate OC6585 assessed as log reduction in bacterial growth at 4 times MIC measured at 6 hrs by time-kill assay; type: functional; outline: as §2
Streptococcus pneumoniae [31] = assay: Antibacterial activity against Streptococcus pneumoniae OC7453 harboring gyrA S81F mutant gene by agar dilution method; type: functional
Outline: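 MICs for the resistance-selection studies were determined by CLSI agar dilution on Mueller-Hinton medium. For S. pneumoniae the medium was supplemented with 5% lysed horse blood. For MRSA fluctuation-assay strains an arithmetic agar dilution scheme was used for a more precise MIC.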

Staphylococcus aureus [32] = assay: Antibacterial activity against methicillin-resistant Staphylococcus aureus isolate OC11696 assessed as log reduction in bacterial growth at 4 times MIC measured at 24 hrs by time-kill assay; type: functional; outline: as §4

COc1c(N2CCC/C(=C(\F)CN)C2)c(F)cc2c(=O)c(C(=O)O)cn(C3CC3)c12 [ACORAFLOXACIN]
MIC (Streptococcus pyogenes): 0.008 µg/mL (≈ 0.0191 µM) | MIC50 (Streptococcus pyogenes): 0.008 µg/mL (≈ 0.0191 µM) | MIC90 (Streptococcus pyogenes): 0.015 µg/mL (≈ 0.0358 µM) | MIC (Staphylococcus aureus [1]): 0.008 µg/mL (≈ 0.0191 µM) | deltalog10CFU/ml (Streptococcus pneumoniae [2]): 3.6 | MIC (Staphylococcus aureus [3]): 0.06 µg/mL (≈ 0.143 µM) | MIC50 (Klebsiella aerogenes): 0.12 µg/mL (≈ 0.286 µM) | MIC90 (Klebsiella aerogenes): 0.25 µg/mL (≈ 0.596 µM) | deltalog10CFU/ml (Streptococcus pneumoniae [4]): 3.8 | deltalog10CFU/ml (Staphylococcus aureus [5]): 2.5 | MIC50 (Citrobacter freundii): 2 µg/mL (≈ 4.77 µM) | MIC90 (Citrobacter freundii): 8 µg/mL (≈ 19.1 µM) | deltalog10CFU/ml (Streptococcus pneumoniae [6]): 6.8 | MIC50 (Escherichia coli): 4 µg/mL (≈ 9.54 µM) | MIC90 (Escherichia coli): 16 µg/mL (≈ 38.1 µM) | MIC (Streptococcus pneumoniae [7]): 0.12 µg/mL (≈ 0.286 µM) | deltalog10CFU/ml (Streptococcus pneumoniae [8]): 4.7 | MIC (Streptococcus pneumoniae [9]): 0.12 µg/mL (≈ 0.286 µM) | deltalog10CFU/ml (Streptococcus pneumoniae [10]): 3.8 | MIC50 (Staphylococcus aureus [11]): 0.12 µg/mL (≈ 0.286 µM) | MIC90 (Staphylococcus aureus [11]): 0.25 µg/mL (≈ 0.596 µM) | MIC (Staphylococcus aureus [12]): 0.008 µg/mL (≈ 0.0191 µM) | MIC50 (Serratia marcescens): 0.5 µg/mL (≈ 1.19 µM) | MIC90 (Serratia marcescens): 1 µg/mL (≈ 2.38 µM) | Activity (Streptococcus pneumoniae [13]): Active | deltalog10CFU/ml (Streptococcus pneumoniae [14]): 3.5 | Ratio (Streptococcus pneumoniae [15]): 9 | MIC50 (Streptococcus pneumoniae [16]): 0.12 µg/mL (≈ 0.286 µM) | MIC90 (Streptococcus pneumoniae [16]): 0.25 µg/mL (≈ 0.596 µM) | MIC50 (Staphylococcus aureus [17]): 0.12 µg/mL (≈ 0.286 µM) | MIC90 (Staphylococcus aureus [17]): 0.25 µg/mL (≈ 0.596 µM) | deltalog10CFU/ml (Streptococcus pneumoniae [18]): 5.8 | pKa [19]: 6.13 | deltalog10CFU/ml (Streptococcus pneumoniae [20]): 5 | MIC50 (Klebsiella pneumoniae): 0.12 µg/mL (≈ 0.286 µM) | MIC90 (Klebsiella pneumoniae): 0.25 µg/mL (≈ 0.596 µM) | MIC (Staphylococcus aureus [21]): 0.012 µg/mL (≈ 0.0286 µM) | Ratio (Streptococcus pneumoniae [22]): 9 | Ratio (Providencia stuartii [23]): 16 | MIC50 [24]: 0.12 µg/mL (≈ 0.286 µM) | MIC90 [24]: 0.25 µg/mL (≈ 0.596 µM) | MIC50 (Providencia stuartii [25]): 2 µg/mL (≈ 4.77 µM) | MIC90 (Providencia stuartii [25]): 4 µg/mL (≈ 9.54 µM) | deltalog10CFU/ml (Staphylococcus aureus [26]): 5.9 | MIC (Staphylococcus aureus [27]): 0.5 µg/mL (≈ 1.19 µM) | Ratio (Providencia stuartii [28]): 16 | MIC (Streptococcus pneumoniae [29]): 0.015 µg/mL (≈ 0.0358 µM) | deltalog10CFU/ml (Streptococcus pneumoniae [30]): 4.3 | MIC (Streptococcus pneumoniae [31]): 0.03 µg/mL (≈ 0.0715 µM) | deltalog10CFU/ml (Staphylococcus aureus [32]): 6.5
